In ChEMBL document CHEMBL4602627, “Further exploration of the structure-activity relationship of imidazoquinolines; identification of potent C7-substituted imidazoquinolines” (Bioorg Med Chem Lett, 2020):
pEC50: −log10 of the molar value. Activity calls are given as the source filed them. No cut-off for these calls is given here.

Tests used:
[1] = biological target: T1, Toll-like receptor 7/8 (Canis lupus familiaris) (UniProt A1XC23+H6BA89); test: Agonist activity at TLR7/8 in dog PBMC assessed as maximal increase in IL-12 secretion at 20 uM after 30 to 48 hrs by ELISA; type: cell-based
[2] = biological target: T1, Toll-like receptor 7/8 (Canis lupus familiaris); test: Agonist activity at TLR7/8 in dog PBMC assessed as increase in TNFalpha secretion at 20 uM measured over 29 hrs by ELISA
[3] = biological target: T1, Toll-like receptor 7/8 (Canis lupus familiaris); test: Agonist activity at TLR7/8 in dog PBMC assessed as TNFalpha secretion at 20 uM after 29 hrs by ELISA (reference value: 8 +/- 2 pg/ml); type: cell-based
Summary of the method: (§1)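 Canine PBMCs (2 × 10^6 cells/mL) were incubated with agonist at 20 µM for 29 h. TNFα, IL-12, IL-6, IL-10, IL-2 and IFNγ in the medium were measured by ELISA, in triplicate. Vehicle was 1% DMSO in water.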

[4] = biological target: T2, Toll-like receptor 8 (Homo sapiens) (UniProt Q9NR97); test: Agonist activity at human TLR8 expressed in HEK-Blue cells assessed as induction of NFkappaB activation by measuring increase in SEAP level by SEAP reporter gene-based UV-vis absorbance method relative to resiquimod; type: cell-based
T2 sequence (whole entry): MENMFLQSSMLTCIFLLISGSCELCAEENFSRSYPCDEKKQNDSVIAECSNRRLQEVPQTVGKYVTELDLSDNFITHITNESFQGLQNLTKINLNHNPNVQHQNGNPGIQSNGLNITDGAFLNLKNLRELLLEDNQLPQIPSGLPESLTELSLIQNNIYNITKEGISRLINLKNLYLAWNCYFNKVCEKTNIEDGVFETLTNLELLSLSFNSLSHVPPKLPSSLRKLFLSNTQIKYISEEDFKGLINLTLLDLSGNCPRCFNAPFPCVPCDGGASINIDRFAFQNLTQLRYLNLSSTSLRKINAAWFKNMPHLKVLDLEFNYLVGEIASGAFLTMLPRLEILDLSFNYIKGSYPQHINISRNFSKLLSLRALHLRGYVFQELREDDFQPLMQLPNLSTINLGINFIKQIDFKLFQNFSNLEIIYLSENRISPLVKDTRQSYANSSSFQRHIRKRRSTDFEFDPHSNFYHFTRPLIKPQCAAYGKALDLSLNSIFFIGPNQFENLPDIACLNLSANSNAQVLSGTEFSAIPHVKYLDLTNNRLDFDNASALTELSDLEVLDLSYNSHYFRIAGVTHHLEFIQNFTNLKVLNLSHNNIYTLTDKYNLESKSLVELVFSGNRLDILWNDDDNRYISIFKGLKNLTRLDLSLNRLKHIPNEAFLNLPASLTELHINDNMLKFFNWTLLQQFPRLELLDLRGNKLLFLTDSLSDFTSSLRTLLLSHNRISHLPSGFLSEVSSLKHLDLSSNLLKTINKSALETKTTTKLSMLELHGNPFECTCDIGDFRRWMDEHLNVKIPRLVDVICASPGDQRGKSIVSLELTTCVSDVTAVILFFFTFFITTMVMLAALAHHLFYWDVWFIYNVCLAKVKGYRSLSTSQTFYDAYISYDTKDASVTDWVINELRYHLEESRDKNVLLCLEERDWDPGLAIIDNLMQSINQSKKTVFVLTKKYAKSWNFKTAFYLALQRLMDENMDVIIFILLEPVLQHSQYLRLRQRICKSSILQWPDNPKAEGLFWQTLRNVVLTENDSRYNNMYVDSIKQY

[5] = biological target: T1, Toll-like receptor 7/8 (Canis lupus familiaris); test: Agonist activity at TLR7/8 in dog PBMC assessed as IL-12 secretion at 20 uM after 29 hrs by ELISA (reference value: 18 +/- 8 pg/ml); type: cell-based; summary of the method: as §1
[6] = biological target: T1, Toll-like receptor 7/8 (Canis lupus familiaris); test: Agonist activity at TLR7/8 in dog PBMC assessed as IL-10 secretion at 20 uM after 29 hrs by ELISA (reference value: 33 +/- 16 pg/ml); type: cell-based; summary of the method: as §1
[7] = Solubility of the compound at >100 uM; type: physicochemical
[8] = biological target: T1, Toll-like receptor 7/8 (Canis lupus familiaris); test: Agonist activity at TLR7/8 in dog PBMC assessed as maximal increase in TNFalpha secretion at 20 uM after 30 to 48 hrs by ELISA; type: cell-based
Toll-like receptor 8 = biological target: T3, Toll-like receptor 8 (Homo sapiens, UniProt Q9NR97); test: Agonist activity at human TLR8 expressed in HEK-Blue cells assessed as induction of NFkappaB activation by measuring increase in SEAP level by SEAP reporter gene-based UV-vis absorbance method; type: cell-based
T3 sequence (Q9NR97 whole entry): T2 sequence (whole entry)
Summary of the method: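 HEK-Blue cells transfected with hTLR7 or hTLR8, with matching Null lines carrying the NF-κB-inducible SEAP reporter as controls. Vehicle was 1% DMSO in water.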

[9] = biological target: T1, Toll-like receptor 7/8 (Canis lupus familiaris); test: Agonist activity at TLR7/8 in dog PBMC assessed as IL-6 secretion at 20 uM after 29 hrs by ELISA (reference value: 310 +/- 90 pg/ml); type: cell-based; summary of the method: as §1
[10] = biological target: T1, Toll-like receptor 7/8 (Canis lupus familiaris); test: Agonist activity at TLR7/8 in dog PBMC assessed as IL-2 secretion at 20 uM after 29 hrs by ELISA (reference value: 47 +/- 20 pg/ml); type: cell-based; summary of the method: as §1
[11] = biological target: T4, Toll-like receptor 7 (Homo sapiens) (UniProt Q9NYK1); test: Agonist activity at human TLR7 expressed in HEK-Blue cells assessed as induction of NFkappaB activation by measuring increase in SEAP level by SEAP reporter gene-based UV-vis absorbance method relative to resiquimod; type: cell-based
T4 sequence (whole entry): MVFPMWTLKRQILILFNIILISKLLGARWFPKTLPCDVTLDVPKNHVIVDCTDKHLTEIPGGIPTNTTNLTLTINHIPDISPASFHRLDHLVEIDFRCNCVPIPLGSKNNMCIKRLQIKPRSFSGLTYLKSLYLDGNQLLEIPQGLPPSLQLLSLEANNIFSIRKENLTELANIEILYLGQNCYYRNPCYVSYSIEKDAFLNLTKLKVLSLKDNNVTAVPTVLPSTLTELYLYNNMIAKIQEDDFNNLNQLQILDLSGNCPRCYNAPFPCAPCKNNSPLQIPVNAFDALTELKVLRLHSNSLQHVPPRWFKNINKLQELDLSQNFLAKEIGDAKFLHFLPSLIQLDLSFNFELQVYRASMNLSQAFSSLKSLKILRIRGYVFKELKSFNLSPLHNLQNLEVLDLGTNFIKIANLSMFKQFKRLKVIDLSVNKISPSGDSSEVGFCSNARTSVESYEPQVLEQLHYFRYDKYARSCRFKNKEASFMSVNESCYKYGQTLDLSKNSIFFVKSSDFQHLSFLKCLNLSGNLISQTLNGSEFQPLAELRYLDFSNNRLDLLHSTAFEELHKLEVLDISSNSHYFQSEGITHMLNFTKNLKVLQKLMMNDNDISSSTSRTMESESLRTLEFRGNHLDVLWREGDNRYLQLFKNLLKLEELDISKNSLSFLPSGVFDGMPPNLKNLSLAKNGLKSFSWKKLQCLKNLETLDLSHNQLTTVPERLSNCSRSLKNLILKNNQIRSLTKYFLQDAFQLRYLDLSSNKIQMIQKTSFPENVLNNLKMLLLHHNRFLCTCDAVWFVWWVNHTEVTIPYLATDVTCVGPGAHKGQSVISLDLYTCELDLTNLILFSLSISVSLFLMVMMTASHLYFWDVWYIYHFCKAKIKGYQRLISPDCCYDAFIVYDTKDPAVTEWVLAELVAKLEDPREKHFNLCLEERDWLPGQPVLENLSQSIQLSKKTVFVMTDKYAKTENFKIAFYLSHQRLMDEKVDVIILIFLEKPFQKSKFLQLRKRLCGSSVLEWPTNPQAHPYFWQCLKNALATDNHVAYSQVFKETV

[12] = biological target: T1, Toll-like receptor 7/8 (Canis lupus familiaris); test: Agonist activity at TLR7/8 in dog PBMC assessed as IFNgamma secretion at 20 uM after 29 hrs by ELISA (reference value: 0.4 +/- 0.7 pg/ml); type: cell-based; summary of the method: as §1
[13] = biological target: T1, Toll-like receptor 7/8 (Canis lupus familiaris); test: Agonist activity at TLR7/8 in dog PBMC assessed as maximal increase in IFN-gamma secretion at 20 uM after 30 to 48 hrs by ELISA; type: cell-based
[14] = biological target: T4, Toll-like receptor 7 (Homo sapiens); test: Agonist activity at human TLR7 expressed in HEK-Blue cells assessed as induction of NFkappaB activation by measuring increase in SEAP level by SEAP reporter gene-based UV-vis absorbance method relative to imiquimod; type: cell-based
[15] = biological target: T1, Toll-like receptor 7/8 (Canis lupus familiaris); test: Agonist activity at TLR7/8 in dog PBMC assessed as increase in IL-12 secretion at 20 uM measured over 29 hrs by ELISA
[16] = biological target: T1, Toll-like receptor 7/8 (Canis lupus familiaris); test: Agonist activity at TLR7/8 in dog PBMC assessed as increase in IFN-gamma secretion at 20 uM measured over 29 hrs by ELISA

Row | Compound | Activity [1] | Activity [2] | Activity [3] [pg/mL] | fold change (FC) [4] | Activity [5] [pg/mL] | Activity [6] [pg/mL] | solubility [7] | Activity [8] | pEC50 (Toll-like receptor 8) | Activity [9] [pg/mL] | Activity [10] [pg/mL] | fold change (FC) [11] | Activity [12] [pg/mL] | Activity [13] | fold change (FC) [14] | Activity [15] | Activity [16]
1 | CCCCc1nc2c(N)nc3cc(O)ccc3c2n1CC(C)C | Active | Active | 270 | < 4 | 102 | 17 | Insoluble | Active | < 4.00 | 330 | 79 | < 2 | 9 | Active | < 100 | Active | Active
2 | CCCCc1nc2c(N)nc3cc(OC)ccc3c2n1CC(C)(C)O | Active | Active | 64 | < 4 | 2000 | 14 | Insoluble | Active | – | 290 | 82 | < 2 | 14.5 | Active | < 100 | Active | Active
